In brackets after ≈: the same amount, converted by molar mass.

Assay [1] can be described thus: Inhibition of bocillin FL binding to penicillin-susceptible Streptococcus pneumoniae OC 8865 penicillin-binding protein 2b. Summed up:
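S. pneumoniae OC 8865 PBPs assayed in whole cells; drug competition followed by Bocillin FL labeling and imaging of labeled PBPs. IC50 is 50% inhibition of Bocillin FL binding compared with a no-drug control.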

Another assay has as its system Escherichia coli. As to the kind of experiment: Antibacterial activity against Escherichia coli MC4100 by CLSI method. The format is functional.
The nature of assay [2]: Inhibition of bocillin FL binding to Escherichia coli MC4100 penicillin-binding protein 6. The method, boiled down: (§1)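 Isolated E. coli MC4100 PBPs were competed with 10 drug concentrations from 0.016 μg/ml to 8 μg/ml, then labeled with Bocillin FL. Fluorescent PBP bands were imaged. IC50 is the concentration giving 50% inhibition of Bocillin FL binding to each PBP relative to a no-drug control.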

A short description of assay [3]: Inhibition of bocillin FL binding to Escherichia coli MC4100 penicillin-binding protein 5. Summed up: as §1
Assay [4] can be described thus: Inhibition of bocillin FL binding to Escherichia coli MC4100 penicillin-binding protein 4. Summed up:
as §1

The nature of assay [5]: Inhibition of bocillin FL binding to Escherichia coli MC4100 penicillin-binding protein 3. The method, boiled down: as §1
The target in assay [6] is T1, Cell shape peptidoglycan synthetase penicillin-binding protein 2 (Escherichia coli, UniProt Q2TL65).
T1 sequence (Q2TL65 whole entry): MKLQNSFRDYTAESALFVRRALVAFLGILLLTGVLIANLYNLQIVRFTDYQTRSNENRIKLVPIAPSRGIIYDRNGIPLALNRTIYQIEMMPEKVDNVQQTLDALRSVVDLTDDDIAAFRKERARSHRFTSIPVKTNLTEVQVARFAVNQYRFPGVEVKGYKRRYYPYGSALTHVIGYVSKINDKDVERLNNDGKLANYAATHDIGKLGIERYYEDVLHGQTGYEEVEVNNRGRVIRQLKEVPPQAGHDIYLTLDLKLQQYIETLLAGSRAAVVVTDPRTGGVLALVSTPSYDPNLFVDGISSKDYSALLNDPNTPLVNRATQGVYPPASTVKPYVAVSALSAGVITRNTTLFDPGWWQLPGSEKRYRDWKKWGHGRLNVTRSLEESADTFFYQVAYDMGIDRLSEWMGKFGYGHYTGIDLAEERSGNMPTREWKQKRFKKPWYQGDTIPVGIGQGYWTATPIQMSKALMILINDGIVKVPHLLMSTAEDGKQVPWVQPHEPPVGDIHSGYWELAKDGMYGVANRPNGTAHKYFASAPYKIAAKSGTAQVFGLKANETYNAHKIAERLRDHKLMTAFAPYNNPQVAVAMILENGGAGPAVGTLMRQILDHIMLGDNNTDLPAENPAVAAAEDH
As to the kind of experiment: Inhibition of bocillin FL binding to Escherichia coli MC4100 penicillin-binding protein 2. Summed up:
(§2)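 Isolated E. coli MC4100 PBPs; competition with drug at 10 concentrations, 0.016 μg/ml to 8 μg/ml, then Bocillin FL labeling. Gel bands visualized by imaging. IC50 is the concentration giving 50% inhibition of Bocillin FL binding relative to a no-drug control.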

Assay [7] can be described thus: Inhibition of bocillin FL binding to Escherichia coli MC4100 penicillin-binding protein 1b. The method, boiled down:
as §1

Assay [8] can be described thus: Inhibition of bocillin FL binding to Escherichia coli MC4100 penicillin-binding protein 1a. Summed up: as §2
For assay [9], the target named is T2, Penicillin-binding protein 4 (Staphylococcus aureus, UniProt P72355).
T2 sequence (P72355 whole entry): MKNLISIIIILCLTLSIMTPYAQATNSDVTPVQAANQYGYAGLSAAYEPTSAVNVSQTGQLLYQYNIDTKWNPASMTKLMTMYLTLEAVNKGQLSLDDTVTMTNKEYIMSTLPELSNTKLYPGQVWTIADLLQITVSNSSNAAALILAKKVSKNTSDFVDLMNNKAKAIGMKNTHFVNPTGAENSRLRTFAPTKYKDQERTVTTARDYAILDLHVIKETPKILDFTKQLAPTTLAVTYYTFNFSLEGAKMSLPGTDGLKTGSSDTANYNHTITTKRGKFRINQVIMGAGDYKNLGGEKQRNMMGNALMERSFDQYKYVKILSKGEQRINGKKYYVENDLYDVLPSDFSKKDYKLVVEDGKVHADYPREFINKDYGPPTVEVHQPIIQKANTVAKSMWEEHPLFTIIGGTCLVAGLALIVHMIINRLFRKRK
As to the kind of experiment: Inhibition of bocillin FL binding to methicillin-susceptible Staphylococcus aureus ATCC 29213 penicillin-binding protein 4. The method, boiled down:
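Isolated S. aureus ATCC 29213 PBPs exposed to drug over 0.001 μg/ml to 50 μg/ml, followed by Bocillin FL labeling and fluorescence imaging. IC50 is 50% inhibition of Bocillin FL binding relative to no-drug control.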

The target in the next assay is T3, MecA (Staphylococcus aureus, UniProt Q7DHH4).
T3 sequence (Q7DHH4 whole entry): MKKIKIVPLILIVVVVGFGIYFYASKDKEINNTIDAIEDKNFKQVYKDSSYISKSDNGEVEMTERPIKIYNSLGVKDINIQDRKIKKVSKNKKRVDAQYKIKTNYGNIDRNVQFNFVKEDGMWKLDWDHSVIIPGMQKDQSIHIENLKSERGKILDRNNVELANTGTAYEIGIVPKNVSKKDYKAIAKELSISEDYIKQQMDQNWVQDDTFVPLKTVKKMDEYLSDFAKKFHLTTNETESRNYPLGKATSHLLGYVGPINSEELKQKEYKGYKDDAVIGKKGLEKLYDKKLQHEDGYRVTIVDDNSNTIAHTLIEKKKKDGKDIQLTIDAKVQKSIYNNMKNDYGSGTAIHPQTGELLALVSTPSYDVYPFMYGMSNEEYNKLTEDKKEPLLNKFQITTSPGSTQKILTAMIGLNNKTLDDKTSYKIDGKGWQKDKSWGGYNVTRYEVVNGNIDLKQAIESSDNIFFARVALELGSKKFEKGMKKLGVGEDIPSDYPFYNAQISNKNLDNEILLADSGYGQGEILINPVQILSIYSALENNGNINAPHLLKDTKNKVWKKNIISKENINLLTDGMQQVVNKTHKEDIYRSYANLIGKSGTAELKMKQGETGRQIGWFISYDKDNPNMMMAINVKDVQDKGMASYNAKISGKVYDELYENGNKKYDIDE
The assay can be described thus: Inhibition of bocillin FL binding to methicillin-resistant Staphylococcus aureus OC 3726 penicillin-binding protein 2a. The method, boiled down:
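OC 3726 membranes were first preincubated with 1 mg/ml clavulanic acid to saturate all PBPs except PBP2a. Drug was then added (0.16 μg/ml to 50 μg/ml), followed by Bocillin FL labeling and fluorescence imaging. IC50 is 50% inhibition of PBP2a labeling compared with the no-drug (0 μg/ml) sample.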

The next assay has as its system Staphylococcus aureus. As to the kind of experiment: Antibacterial activity against methicillin-resistant Staphylococcus aureus OC 3726 by CLSI method. The format is functional.

For orientation: IC50 means the midpoint of a concentration-inhibition curve. Low readings indicate greater potency, high ones weaker potency. The term MIC denotes the least concentration at which growth counts as inhibited. Take `Nc1nc(/C(=N/O)C(=O)N[C@@H]2C(=O)N3C(C(=O)O)=C(/C=C4\CCN([C@@H]5CCNC5)C4=O)CS[C@H]23)ns1` [CEFTOBIPROLE]: the 50% inhibitory concentration (IC50) was 0.06 µg/mL (≈ 0.112 µM) in assay [1]; 3 µg/mL (≈ 5.61 µM) in assay [2]; > 8 µg/mL in assay [3]; 0.5 µg/mL (≈ 0.935 µM) in assay [4]; 0.2 µg/mL (≈ 0.374 µM) in assay [5]; 374 nM in [6]. Also, the IC50 in [7] is 8 µg/mL (≈ 15 µM); in assay [8], 0.3 µg/mL (≈ 0.561 µM); in assay [9] it was 1870 nM; at MecA, 1680 nM. Further, the MIC against Escherichia coli was 0.03 µg/mL (≈ 0.0561 µM); with Staphylococcus aureus it was 2 µg/mL (≈ 3.74 µM).
For `CC(C)(O/N=C(\C(=O)N[C@@H]1C(=O)N2C(C(=O)[O-])=C(C[n+]3ccccc3)CS[C@H]12)c1csc(N)n1)C(=O)O` [CEFTAZIDIME], the MIC is 0.12 µg/mL (≈ 0.22 µM) in the assay on Escherichia coli and > 128 µg/mL in the assay with Staphylococcus aureus. For the same compound, the IC50 in assay [2] is > 4 µg/mL; in [3] it was > 4 µg/mL; in assay [4] it was > 4 µg/mL; in [5] it was 0.07 µg/mL (≈ 0.128 µM); in assay [6], 7320 nM; in assay [7], 1.1 µg/mL (≈ 2.01 µM). The IC50 in assay [8] is 1.1 µg/mL (≈ 2.01 µM); on MecA it was > 91500 nM.
For `CO/N=C(\C(=O)N[C@@H]1C(=O)N2C(C(=O)O)=C(CSc3nc(=O)c(O)nn3C)CS[C@H]12)c1csc(N)n1` (stereo in doubt) [CEFTRIAXONE], the IC50 is > 1 µg/mL in assay [1]; > 8 µg/mL in assay [2]; 6 µg/mL (≈ 10.8 µM) in assay [3]; 0.4 µg/mL (≈ 0.721 µM) in [4]; < 0.01 µg/mL in assay [5]; 361 nM in assay [6]. Further, the IC50 was 0.5 µg/mL (≈ 0.902 µM) in assay [7], 0.2 µg/mL (≈ 0.361 µM) in [8], 18000 nM in assay [9] and > 90200 nM on MecA. Besides, the MIC with Escherichia coli is 0.06 µg/mL (≈ 0.108 µM); in the assay on Staphylococcus aureus, > 64 µg/mL.

(Values after ChEMBL document CHEMBL1157359, “Binding of ceftobiprole and comparators to the penicillin-binding proteins of Escherichia coli, Pseudomonas aeruginosa, Staphylococcus aureus, and Streptococcus pneumoniae” (Antimicrob Agents Chemother, 2007).)
